The subject of experiment [1] is Staphylococcus aureus. Description: Minimum inhibitory concentration against methicillin-resistant Staphylococcus aureus (MRSA) A27223. Type of experiment: functional. The procedure, abridged: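 Broth microdilution per NCCLS in Mueller-Hinton broth with 2% NaCl. Inoculum about 5×10⁵ CFU/mL, incubated at 35 °C for 24 h. MIC is the lowest drug concentration that inhibits all visible growth.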

For experiment [2], the system named is Staphylococcus aureus. Description: Minimum inhibitory concentration against methicillin-resistant Staphylococcus aureus (MRSA) A27223 in the presence of 50% calf serum. Type of experiment: functional. The procedure, abridged:
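NCCLS broth MIC in Mueller-Hinton broth with 2% NaCl plus 50% calf serum. Inoculum about 5×10⁵ CFU/mL, incubated at 35 °C for 24 h. Read as the lowest concentration with no visible growth.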

Experiment [3] has as its system Staphylococcus aureus. Description: Dose required for protective activity against methicillin-resistant Staphylococcus aureus (MRSA) A27223 in mouse following i.m. administration. The note with it: im, read-out: PD50.
The subject of experiment [4] is Staphylococcus aureus. Description: Minimum inhibitory concentration against Staphylococcus aureus / + 50% calf serum A27223. It counts as functional. The procedure, abridged:
(§1)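 Broth MIC under NCCLS standard conditions in Mueller-Hinton broth plus 2% NaCl. Inoculum was about 5×10⁵ CFU/mL, incubated at 35 °C for 24 h. The endpoint was the lowest drug concentration inhibiting all visible growth. Where the line states it, 50% calf serum was added.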

Experiment [5] relates to Staphylococcus aureus. Description: Minimum inhibitory concentration against Staphylococcus aureus A9606 with 50% calf serum. Type of experiment: functional. The procedure, abridged:
(§2)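 Broth dilution MIC under standard NCCLS-recommended conditions. The MIC was read as the lowest drug concentration giving no visible growth. Where the line states it, 50% calf serum was added.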

The subject of a further experiment is Streptococcus pyogenes. Description: Minimum inhibitory concentration against Streptococcus pyogenes Todd Hewitt A9604. Type of experiment: functional. The essentials:
as §2

Experiment [6] concerns Staphylococcus aureus. Description: Minimum inhibitory concentration against Staphylococcus aureus / Pen.- A9497. Type of experiment: functional. The procedure, abridged: as §2
Experiment [7] relates to Enterococcus faecium. Description: Minimum inhibitory concentration against Enterococcus faecium A24885. It counts as functional. The essentials:
as §2

For experiment [8], the system named is Staphylococcus aureus. Description: Minimum inhibitory concentration against Staphylococcus aureus A27218 with 50% calf serum. It counts as functional. The essentials: as §1
Experiment [9] deals with Staphylococcus epidermidis. Description: Minimum inhibitory concentration against Staphylococcus epidermidis / MR A25783. Type of experiment: functional. The essentials:
as §2

Experiment [10] relates to Staphylococcus aureus. Description: Minimum inhibitory concentration against Staphylococcus aureus / Hetero MR A27218. It counts as functional. The essentials:
as §1

The test system of experiment [11] is Streptococcus pneumoniae. Description: Minimum inhibitory concentration against Streptococcus pneumoniae / Pen.I A27881. Type of experiment: functional. The essentials:
as §2

Experiment [12] relates to Enterococcus faecalis. Description: Minimum inhibitory concentration against Enterococcus faecalis A20688. Type of experiment: functional. The essentials:
as §2

The subject of experiment [13] is Staphylococcus epidermidis. Description: Minimum inhibitory concentration against Staphylococcus epidermidis / Imipenem A27368. Type of experiment: functional. The essentials:
as §2

The test system of experiment [14] is Enterococcus faecium. Description: Minimum inhibitory concentration against Enterococcus faecium Amp. R. Vanco. S A28156. Type of experiment: functional. The essentials:
as §2

Experiment [15] has as its system Staphylococcus aureus. Description: Minimum inhibitory concentration against Staphylococcus aureus / Homo MR A27621. Type of experiment: functional. The procedure, abridged: as §1
The subject of experiment [16] is Staphylococcus aureus. Description: Minimum inhibitory concentration against Staphylococcus aureus A20241 /MS/Pen. Type of experiment: functional. The essentials:
as §2

Experiment [17] concerns Staphylococcus aureus. Description: Minimum inhibitory concentration against Staphylococcus aureus / Hetero MR A27217. Type of experiment: functional. The procedure, abridged:
as §1

The test system of experiment [18] is Enterococcus faecalis. Description: Minimum inhibitory concentration against Enterococcus faecalis A20688 with 50% calf serum. Type of experiment: functional. The essentials:
as §2

The test system of experiment [19] is Staphylococcus epidermidis. Description: Minimum inhibitory concentration against Staphylococcus epidermidis A24548. It counts as functional. The procedure, abridged: as §2
Experiment [20] concerns Staphylococcus aureus. Description: Minimum inhibitory concentration against Staphylococcus aureus / Homo MR A27223. Type of experiment: functional. The procedure, abridged: as §1
Experiment [21] concerns Staphylococcus aureus. Description: Minimum inhibitory concentration against Staphylococcus aureus / Pen.+ A9606. It counts as functional. The essentials:
as §2

Experiment [22] relates to Staphylococcus aureus. Description: Minimum inhibitory concentration against Staphylococcus aureus / Homo MR A27295. Type of experiment: functional. The procedure, abridged: as §1
Experiment [23] has as its system Staphylococcus aureus. Description: Minimum inhibitory concentration against Staphylococcus aureus / MR. P- A27225. Type of experiment: functional. The essentials: as §1
In experiment [24] the test system is Staphylococcus haemolyticus. Description: Minimum inhibitory concentration against Staphylococcus haemolyticus / Homo MR A27229. Type of experiment: functional. The procedure, abridged:
as §2

The subject of experiment [25] is Staphylococcus haemolyticus. Description: Minimum inhibitory concentration against Staphylococcus haemolyticus A21638. It counts as functional. The procedure, abridged: as §2
Experiment [26] has as its system Streptococcus pneumoniae. Description: Minimum inhibitory concentration against penicillin resistant Streptococcus pneumoniae A28272. Type of experiment: functional.
In experiment [27] the test system is Staphylococcus aureus. Description: Minimum inhibitory concentration against Staphylococcus aureus / Homo MR A27226. It counts as functional. The essentials: as §1
Experiment [28] relates to Staphylococcus aureus. Description: Concentration required for 90% inhibitory activity against methicillin-resistant Staphylococcus aureus. It counts as functional. The procedure, abridged:
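Panel of 58 MRSA strains tested by NCCLS broth method in Mueller-Hinton broth with 2% NaCl. Inoculum about 5×10⁵ CFU/mL, 35 °C for 24 h. MICs read as no visible growth, and MIC90 derived across the panel.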

Experiment [29] in a line: Concentration required for the inhibitory activity against PBP2a.

The structures appear in SMILES notation. Converted amounts (≈) assume the structure as drawn.

This is an account of results in ChEMBL document CHEMBL1134236, “Anti-MRSA cephems. Part 1: C-3 substituted thiopyridinium derivatives” (Bioorg Med Chem Lett, 2001).

The MIC is the lowest concentration found to suppress growth. A word on the MIC90: it is an inhibitory concentration at the 90% level, which refers to growth in some studies and to a panel of isolates in others. One may read the IC50 as the point on the concentration scale where inhibition reaches its midpoint. A high value points to weaker potency in that assay.

Take `Cc1cc(SCC2=C(C(=O)[O-])N3C(=O)[C@@H](NC(=O)CSc4cc(Cl)ccc4Cl)[C@H]3SC2)cc(CCC(=O)O)[n+]1Cc1cccs1`: the results for the MIC against Staphylococcus aureus [1] and with Staphylococcus aureus [2] were 4 µg/mL (≈ 5.52 µM) and 8 µg/mL, respectively. Moreover, the ED50 in the experiment on Staphylococcus aureus [3] was over 23 mg/kg.
On to `C=CCCc1cc(SCC2=C(C(=O)[O-])N3C(=O)[C@@H](NC(=O)CSc4cc(Cl)ccc4Cl)[C@H]3SC2)cc(C)[n+]1CC[C@@H](O)C(=O)O`, for which the MIC against Staphylococcus aureus [1] came out at 4 µg/mL (≈ 5.61 µM); in the experiment on Staphylococcus aureus [2], 8 µg/mL. The ED50 in the experiment with Staphylococcus aureus [3] came out at 19.2 mg/kg.
In the case of `NCCC[n+]1ccc(SCC2=C(C(=O)O)N3C(=O)[C@@H](NC(=O)CSc4cc(Cl)ccc4Cl)[C@H]3SC2)cc1CCC(=O)O.O=C(O)C(F)(F)F.O=C([O-])C(F)(F)F`, the minimum inhibitory concentration (MIC) in the experiment on Staphylococcus aureus [4] was 2 µg/mL; in the experiment on Staphylococcus aureus [5], 0.125 µg/mL; against Streptococcus pyogenes, 0.003 µg/mL; against Staphylococcus aureus [6], 0.007 µg/mL; in the experiment on Enterococcus faecium [7] it was 2 µg/mL; in the experiment with Staphylococcus aureus [8] it was 1 µg/mL. The MIC in [9] amounted to 0.25 µg/mL; against Staphylococcus aureus [10], 0.5 µg/mL; in the experiment with Streptococcus pneumoniae [11], 0.003 µg/mL; against Enterococcus faecalis [12] it was 0.5 µg/mL; in experiment [13], 0.25 µg/mL; in the experiment with Enterococcus faecium [14], 64 µg/mL. In addition, the MIC was found to be 1 µg/mL in the experiment with Staphylococcus aureus [15]; 0.125 µg/mL in the experiment on Staphylococcus aureus [16]; 0.5 µg/mL with Staphylococcus aureus [17]; 2 µg/mL in the experiment with Staphylococcus aureus [1]; 1 µg/mL against Enterococcus faecalis [18]; 0.03 µg/mL in experiment [19]. Also, the MIC in the experiment with Staphylococcus aureus [2] stood at 2 µg/mL; with Staphylococcus aureus [20], 2 µg/mL; in the experiment on Staphylococcus aureus [21] it was 0.125 µg/mL; with Staphylococcus aureus [22], 4 µg/mL; against Staphylococcus aureus [23] it was 1 µg/mL; in experiment [24], 2 µg/mL. Further, the MIC in experiment [25] amounted to 0.06 µg/mL; in the experiment with Streptococcus pneumoniae [26] it was 0.06 µg/mL; against Staphylococcus aureus [27], 1 µg/mL. The ED50 in the experiment with Staphylococcus aureus [3] amounted to 2.1 mg/kg.
Turning to `Cc1cc(SCC2=C(C(=O)[O-])N3C(=O)[C@@H](NC(=O)CSc4cc(Cl)ccc4Cl)[C@H]3SC2)cc(CCC(=O)O)[n+]1C[C@@H](O)[C@H](O)[C@@H](O)C(O)O`, the values for the MIC in the experiment with Staphylococcus aureus [1] and in the experiment on Staphylococcus aureus [2] were 8 µg/mL (≈ 10.3 µM) and 16 µg/mL, respectively. The ED50 in the experiment with Staphylococcus aureus [3] was over 20 mg/kg.
In the experiment on Staphylococcus aureus [28], `NC(CCC[n+]1ccc(SCC2=C(C(=O)[O-])N3C(=O)[C@@H](NC(=O)CSc4cc(Cl)ccc4Cl)[C@H]3SC2)cc1)C(=O)O` (stereo partly specified) came in with an MIC90 of 3.5 µg/mL (≈ 5.32 µM). Moreover, the values for the MIC in the experiment with Staphylococcus aureus [1] and in the experiment on Staphylococcus aureus [2] were 1 µg/mL (≈ 1.52 µM) and 4 µg/mL, respectively. Moreover, the ED50 in the experiment on Staphylococcus aureus [3] amounted to 4.1 mg/kg. For the same compound, in [29], half-maximal inhibition (IC50) was put at 2800 nM.
As to `NCCC[n+]1ccc(SCC2=C(C(=O)O)N3C(=O)[C@@H](NC(=O)CSc4cc(Cl)nc(Cl)c4)[C@H]3SC2)cc1CCCC(=O)O.O=C(O)C(F)(F)F.O=C([O-])C(F)(F)F`, the MIC is 2 µg/mL against Staphylococcus aureus [1] and 4 µg/mL in the experiment with Staphylococcus aureus [2]. Moreover, the ED50 in the experiment with Staphylococcus aureus [3] came out at 4.3 mg/kg.
The compound `Cl.NCCC[n+]1ccc(SCC2=C(C(=O)O)N3C(=O)[C@@H](NC(=O)CSc4cc(Cl)ccc4Cl)[C@H]3SC2)cc1.[Cl-]` came in with an MIC90 against Staphylococcus aureus [28] of 2 µg/mL. In addition, the MIC in the experiment with Staphylococcus aureus [1] was 0.125 µg/mL; in the experiment on Staphylococcus aureus [2], 2 µg/mL. Also, the ED50 in the experiment with Staphylococcus aureus [3] worked out at 1.4 mg/kg. The IC50 in experiment [29] stood at 1200 nM.
For the compound `Cc1cc(SCC2=C(C(=O)[O-])N3C(=O)[C@@H](NC(=O)CSc4cc(Cl)ccc4Cl)[C@H]3SC2)cc(CCc2ccccc2)[n+]1CCS(=O)(=O)O`, the results for the MIC in the experiment on Staphylococcus aureus [1] and with Staphylococcus aureus [2] were 2 µg/mL (≈ 2.6 µM) and 4 µg/mL, respectively. The ED50 in the experiment with Staphylococcus aureus [3] was over 25 mg/kg.
The corresponding values for `CCCC[n+]1c(C)cc(SCC2=C(C(=O)[O-])N3C(=O)[C@@H](NC(=O)CSc4cc(Cl)ccc4Cl)[C@H]3SC2)cc1CCC(=O)O` are 4 µg/mL (≈ 5.84 µM), 8 µg/mL and over 23 mg/kg.
